Data on 2 compounds can be found in publication PMC6859084 (Drug Design, Development and Therapy, 2019).

The nature of data set [1]: Pharmacokinetics after single oral dose of FDC or loose combination. It counts as in vivo, human. As to conditions: FDC to loose combination. Put shortly: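 Healthy subjects, randomized open-label two-period crossover with 14-day washout, fasted overnight, single oral dose with 200 mL water. Heparinized blood drawn pre-dose to 72 h, centrifuged 1,800 rpm 8 min at 4°C, plasma mixed 1:1 with 5% formic acid, stored −70°C. LC-MS/MS (C18, positive ESI, MRM), validated 0.5–200 ng/mL. Non-compartmental parameters; log-transformed GMR from linear mixed-effects model.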

For data set [2] the following is noted: previously reported; cited from earlier work.
The subject of data set [3] is LDL-C. The settings on record: cited from earlier work.

SMILES strings stand for the structures. Where two headings read alike, the source gives them in different places.

Turning to `N[C@@H](CC(=O)N1CCc2c(nc(C(F)(F)F)nc2C(F)(F)F)C1)CN1CC(F)(F)CCC1=O` [Gemigliptin], in data set [1], the “AUClast Geometric Mean Ratio (90% CI)” value was 1.02 (0.96–1.09) and the “Cmax Geometric Mean Ratio (90% CI)” value was 1.08 (0.99–1.18). Besides, the half-life (in general, how long it takes for the measured level to halve) in data set [2] is on record as 17 h.

As for `CC(C)c1nc(N(C)S(C)(=O)=O)nc(-c2ccc(F)cc2)c1/C=C/[C@@H](O)C[C@@H](O)CC(=O)O` [Rosuvastatin], in data set [1], the “AUClast Geometric Mean Ratio (90% CI)” value was 1.02 (0.95–1.09) and the “Cmax Geometric Mean Ratio (90% CI)” value is listed as 1.09 (0.96–1.22). For the same compound, the LDL-C reduction in data set [3] (first week after rosuvastatin administration) is 64%. Also, the LDL-C reduction in data set [3] (second week after rosuvastatin administration) is 90%.
